Screening data: PubChem BioAssay, Broad Institute
The list is not random: actives were taken first. Their share in the collection is about 1.3%.
FN deposition inh – fibronectin deposition inhibition | AID 743247 | inhibition, % at 12.6 µM | AH1F fibroblasts, Alexa488-fibronectin deposition fluorescence, overnight | 0.086% of 350,000 active;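 active = mean inhibition across replicates of 30% or more, regardless of how many single replicates reach that level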
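material = AH1F fibroblast monolayer depositing Alexa488-labelled fibronectin into matrix | amount = 10000 AH1F cells/well | buffer or medium = DMEM plus 2% serum, read in PBS | incubation = 1 h cell adhesion before compound, then overnight fibronectin incubation | detection = fluorescence at 485 nm excitation, 525 nm emission | evaluation = percent inhibition as loss of matrix-bound fibronectin fluorescence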
PAX8 inh HTS – inhibitors of PAX8 transcriptional activity in RMG-I cells; inhibition, % at 12.6 µM; 1.2% of 360,000 active; RMG-I TPO-luciferase reporter, SteadyGlo, 24 h;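 active = mean replicate inhibition at least 60% with every replicate also reaching 60%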;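 note: luciferase light reporting Pax8 driven TPO promoter activity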
RAD54 branch – blocks human RAD54 Holliday junction branch migration; 0.14% of 360,000 active; AID 602329; inhibition, % at 10.4 µM; FAM/BHQ fluorescence; Q92698;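 active = mean normalized replicate activity at least 40 and at least half of replicates scoring 40 or more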;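 note: inhibitors cause a drop in the FAM fluorescence signal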
RAD52 inh – blocks human RAD52 DNA annealing | P43351 | AID 651710 | inhibition, % at 18.7 µM | 0.46% of 360,000 active | recombinant RAD52 DNA annealing, FRET fluorescence;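 active = every replicate showing at least 50% inhibition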
Target sequence (P43351 whole entry, looked up): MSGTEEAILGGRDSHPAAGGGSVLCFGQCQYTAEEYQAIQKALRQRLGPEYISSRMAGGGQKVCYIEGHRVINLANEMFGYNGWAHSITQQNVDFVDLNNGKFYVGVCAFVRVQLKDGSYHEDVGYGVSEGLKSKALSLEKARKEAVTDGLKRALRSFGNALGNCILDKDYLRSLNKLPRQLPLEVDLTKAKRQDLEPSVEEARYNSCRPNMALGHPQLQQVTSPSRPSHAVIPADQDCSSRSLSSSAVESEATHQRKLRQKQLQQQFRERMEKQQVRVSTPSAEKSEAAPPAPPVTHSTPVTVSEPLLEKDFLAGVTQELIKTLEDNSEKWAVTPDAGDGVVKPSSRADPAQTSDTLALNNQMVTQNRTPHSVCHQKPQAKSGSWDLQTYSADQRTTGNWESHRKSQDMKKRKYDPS
Hits are given with their value; . = inactive; / = not tested or not shown.

SMILES | FN deposition inh | PAX8 inh HTS | RAD54 branch | RAD52 inh
C[C@@H]1CN([C@@H](C)CO)C(=O)c2cc(NC(=O)Nc3ccc4c(c3)OCO4)ccc2O[C@@H]1CN(C)C(=O)Nc1ccc(C(F)(F)F)cc1 | . | 77.4 | . | .
COC(=O)[C@@]12C[C@@H](CC(=O)N3CCN(C(=O)c4ccco4)CC3)C(=O)N(Cc3ccc4c(c3)OCO4)C1=CCC(C)(C)C2 | . | . | / | .
O=C(CCCN1C(=O)/C(=C\c2cccc(Br)c2)SC1=S)Nc1cccnc1 | . | 106 | . | .
COc1cccc(-c2cc3nc(-c4ccccc4)cc(N4CCN(C(=O)c5ccoc5)CC4)n3n2)c1 | . | 68 | . | .
O=C(CCC(=O)NNc1nc2ccccc2c2nc(-c3ccccc3)nn12)NCCCN1CCOCC1 | / | . | / | .
Cc1ccc(C(=O)Nc2ccc(Oc3ccc(C(=O)O)c(C(=O)O)c3)cc2)cc1C | / | / | . | /
Cc1ccccc1S(=O)(=O)N1C[C@@H](O)COC[C@@H]2O[C@H](CC(=O)NCc3ccccc3Cl)CC[C@H]21 | . | . | . | .
C[C@@H]1CCCCO[C@H](CN(C)Cc2ccccc2)[C@H](C)CN([C@@H](C)CO)C(=O)c2cc(NC(=O)Nc3ccc(F)cc3)ccc2O1 | / | . | . | 53
Cc1cc(C)n2nc(C(=O)Nc3ccc(N4CCOCC4)cc3)nc2n1 | . | . | . | .
Cn1c2ccccc2c2ncn(CCN3CCOCC3)c(=O)c21 | . | . | . | /
CCCN1[C@@H]2c3ccc(/C=C/c4ccccc4)c(=O)n3C[C@@H]2[C@@H](CO)[C@@H]1C(=O)N1CCOCC1 | / | 69 | . | .
Cc1cc(C(C)(C)C)ccc1Oc1cccc2c1S(=O)(=O)N(C1CCCC1)CC(COCc1ccccc1)O2 (centres undefined) | . | . | . | .
CC1CCN(CC(=O)NCc2ccco2)CC1 | . | . | . | .
Cc1ccc(NC(=O)Cc2noc3ccccc23)c(C)c1 | / | . | / | /
CC(=NNc1cc(C)c2ccccc2n1)c1ccccn1 | . | 95 | / | .
Cc1nc2c([nH]1)C1(CCN(Cc3ccccc3)CC1)C(C#N)=C(N)O2 | / | / | . | /
C[C@@H]1CCCCO[C@@H](CN(C)Cc2ccccc2)[C@H](C)CN([C@@H](C)CO)C(=O)c2cc(NC(=O)Nc3ccc(C(F)(F)F)cc3)ccc2O1 | . | 106 | . | .
C[C@@H]1CCCCO[C@H](CN(C)C(=O)Nc2ccc(C(F)(F)F)cc2)[C@H](C)CN([C@H](C)CO)C(=O)c2cc(NS(=O)(=O)c3ccc(Cl)cc3)ccc2O1 | / | . | . | .
Cc1ccc2nc(N(CCCN(C)C)C(=O)c3ccc4c(c3)CCCC4)sc2c1 | . | . | . | /
COc1cc2c(cc1OC)CN(c1nc(CN3CCCCC3)nc3sc4c(c13)CCCC4)CC2 | . | . | / | /
CC(=O)N1N=C(c2cccc(O)c2)CC1c1cccs1 (centres undefined) | . | . | . | .
O=C(C[C@H]1CC[C@@H]2[C@H](COC[C@@H](O)CN2S(=O)(=O)c2ccc(F)cc2)O1)NCC1CCCCC1 | . | . | . | 89
O=C(CCl)Nc1cc2[nH]c(=O)[nH]c2cc1Br | . | 91 | / | .
O=C(C[C@@H]1C[C@@H]2c3cc(NS(=O)(=O)c4ccc(F)cc4)ccc3O[C@@H]2[C@@H](CO)O1)NCc1ccccc1 | . | . | . | .
CC(=O)c1ccc(NC(=O)Nc2ccccc2)cc1 | / | / | . | /
SMILES | FN deposition inh | PAX8 inh HTS | RAD54 branch | RAD52 inh
Cn1c(N=Nc2ccccc2)nc2ccccc21 | . | / | . | .
CC1(C)CCC[C@]2(C)[C@H]3CC(=O)O[C@]3(C)CC[C@@H]12 | . | . | . | .
C[C@@H]1CN([C@H](C)CO)C(=O)c2cc(NS(=O)(=O)c3ccccc3)ccc2O[C@@H](C)CCCCO[C@@H]1CN(C)Cc1ccc(C(F)(F)F)cc1 | . | 102 | . | .
CCn1c2ccccc2c2cc(NC(=O)c3cc(OC)cc(OC)c3)ccc21 | . | 96 | / | .
CCOc1ccc2nc(SCC(=O)c3ccc(O)cc3O)sc2c1 | . | . | . | .
Cc1cccc(N(C)S(=O)(=O)c2ccc(-c3cnc(C4CC4)o3)cc2)c1 | . | 99 | . | .
C[C@H]1CCCCO[C@@H](CN(C)C(=O)Nc2ccc(C(F)(F)F)cc2)[C@@H](C)CN([C@@H](C)CO)C(=O)c2cc(NS(=O)(=O)c3ccc(Cl)cc3)ccc2O1 | / | . | . | .
CC(C)NC(=O)Nc1ccc2c(c1)C(=O)N([C@@H](C)CO)C[C@H](C)[C@H](CN(C)S(=O)(=O)c1cccs1)OCCCC[C@H](C)O2 | . | . | . | .
C[C@@H]1CCCCO[C@H](CN(C)Cc2ccc(C(F)(F)F)cc2)[C@H](C)CN([C@@H](C)CO)C(=O)c2cc(NS(=O)(=O)c3ccccc3)ccc2O1 | . | . | . | .
CC(C)CCN(C(=O)C1=COCCO1)c1c(N)n(Cc2ccccc2)c(=O)[nH]c1=O | . | . | . | .
NS(=O)(=O)c1ccc(NC(=O)c2cc(Cl)sc2Cl)cc1 | . | 62.8 | . | .
CC(C)(C)OC(=O)CC(S(=O)(=O)c1ccccc1)S(=O)(=O)c1ccccc1 | . | 86 | . | .
O=C(C(=O)N(Cc1ccccc1)Cc1ccccc1)c1c(-c2ccccc2)[nH]c2ccccc12 | . | 88.4 | . | .
O=C(CCc1ccc(S(=O)(=O)NCc2ccccc2)cc1)NCc1cccnc1 | . | 127 | . | .
COc1ccc(C#Cc2ccc([C@H]3[C@@H](CO)N4CCCCN(C(=O)Nc5cccc(F)c5)C[C@H]34)cc2)cc1 | / | 75.5 | 50.7 | /
COc1ccccc1NC(=O)C(=O)Nc1ccc2c(c1)N(C(=O)C1CC1)CCC2 | . | 79 | . | .
COc1cccc(S(=O)(=O)N[C@H]2CC[C@@H](CC(=O)NC3CCC3)O[C@H]2CO)c1 | / | . | . | .
C[C@@H]1CCCCO[C@@H](CN(C)C(=O)Nc2ccc(C(F)(F)F)cc2)[C@H](C)CN([C@@H](C)CO)C(=O)c2cc(NS(=O)(=O)c3ccc(Cl)cc3)ccc2O1 | / | 69 | . | .
CNC(C)C(=O)NC(C(=O)N1CCCC1C(=O)Nc1ccc2ncccc2c1)C(C)C (centres undefined) | . | . | . | .
COCCN(C(=O)CSCC(=O)Nc1ccc(C)cc1)c1c(N)n(CC(C)C)c(=O)[nH]c1=O | . | . | . | .
O=C(c1ccc(Cl)cc1)C(CN1CCCC1)c1ccccc1 (centres undefined) | 53 | . | . | .
O=C(CCCN1C(=O)/C(=C/c2cccc(Br)c2)SC1=S)Nc1ccccn1 | . | 110 | . | /
Cc1ccc(S(=O)(=O)CCC(=O)OCC(=O)c2cc(C)ccc2C)cc1 | . | . | / | .
